Assay results pooled from the literature.
Protocols differ between the studies behind these lines.

| Structure (SMILES) | system | setting | Cmax |
| --- | --- | --- | --- |
| CC(C)(C)c1sc2ncnc(Oc3c(F)cccc3OC(F)(F)F)c2c1-c1ccc(Cl)cc1 | mouse, plasma | intravenous, 1 mg/kg, single dose | 2560 ng/mL |
| Cc1ncsc1-c1ccc([C@H](C)NC(=O)[C@@H]2C[C@@H](O)CN2C(=O)[C@@H](NC(=O)CCc2ccc(C#Cc3ccc(C(=O)NCCCn4cc(-c5ccc6c(c5)CCN6C(=O)Cc5cccc(OC(F)(F)F)c5)c5c(N)ncnc54)cc3)cn2)C(C)(C)C)cc1 | male C57BL/6 mouse, plasma | intravenous, 1 mg/kg | 11900 ng/mL |
| Cc1cc(-c2ccnc3[nH]cc(F)c23)cc(F)c1[C@@]1(O)[C@H](C)CN(C(=O)CN)C[C@@H]1C | male CD-1 mouse, plasma | intravenous, 1 mg/kg | 1980 ng/mL |
| CN(C)C(=O)c1cc2cnc(Nc3ccc(-c4ccc5c(=O)cc(N6CCOCC6)oc5c4)cc3)nc2n1C1CCCC1.Cl | BALB/c mouse, plasma | intravenous, 2 mg/kg | 3690 ng/mL |
| Cc1cc(-c2ccnc3[nH]cc(F)c23)cc(F)c1[C@@]1(O)[C@H](C)CN(C2CCS(=O)(=O)CC2)C[C@@H]1C | male CD-1 mouse, plasma | oral, 3 mg/kg | 750 ng/mL |
| CCOC(=O)c1c(NC(=O)CNC(C)C)sc2c1CCCCC2 | male mouse, plasma | intraperitoneal, 5 mg/kg, single dose | 193 ng/mL |
| O=C1CCC(N2Cc3cc(C4CCN(Cc5ccccc5)CC4)ccc3C2=O)C(=O)N1 (stereo not drawn) | male CD-1 mouse, plasma | intravenous, 1 mg/kg | 204 ng/mL |
| Cc1ncsc1-c1ccc([C@H](C)NC(=O)[C@@H]2C[C@@H](O)CN2C(=O)[C@@H](NC(=O)CCCCCCCCCCC(=O)NCCCn2cc(-c3ccc4c(c3)CCN4C(=O)Cc3cccc(OC(F)(F)F)c3)c3c(N)ncnc32)C(C)(C)C)cc1 | mouse, plasma | intravenous, 1 mg/kg | 2330 ng/mL |
| OCc1nc2ccc(NCc3ccc(C(F)(F)F)cc3)cc2[nH]1 | male BALB/c mouse, plasma | oral, 10 mg/kg | 1790 ng/mL |
| Cc1ccc(OCC(=O)N[C@@H](Cc2c[nH]c3ccccc23)C(=O)OC(C)C)cc1 | male Sprague-Dawley mouse, plasma | oral, 20 mg/kg | 2560 ng/mL |
| CC[C@H](C)[C@H](NC(=O)[C@H](CCC(=O)O)NC(=O)[C@H](CO)NC(=O)[C@@H](NC(=O)[C@@H](N)CO)C(C)C)C(=O)N[C@@H](CCC(N)=O)C(=O)N[C@@H](CC(C)C)C(=O)N[C@@H](CCSC)C(=O)N[C@@H](Cc1cnc[nH]1)C(=O)N[C@@H](CC(N)=O)C(=O)N[C@@H](CC(C)C)C(=O)NCC(=O)N[C@@H](CCCCN)C(=O)N[C@@H](Cc1cnc[nH]1)C(=O)N[C@@H](CC(C)C)C(=O)N[C@@H](CC(N)=O)C(=O)N[C@@H](CO)C(=O)N[C@@H](CCSC)C(=O)N[C@@H](CCC(=O)O)C(=O)N[C@@H](CCCNC(=N)N)C(=O)N[C@H](C(=O)N[C@@H](CCC(=O)O)C(=O)N[C@@H](Cc1c[nH]c2ccccc12)C(=O)N[C@@H](CC(C)C)C(=O)N[C@@H](CCCNC(=N)N)C(=O)N[C@@H](CCCCN)C(=O)N[C@@H](CCCCN)C(=O)N[C@@H](CC(C)C)C(=O)N[C@@H](CCC(N)=O)C(=O)N[C@@H](CC(=O)O)C(=O)N[C@H](C(=O)N[C@@H](Cc1cnc[nH]1)C(=O)N[C@@H](CC(N)=O)C(=O)N[C@@H](Cc1ccccc1)C(N)=O)C(C)C)C(C)C | female CD-1 mouse, serum | intravenous, 10 nmol/kg | 8 nM |
| NCc1ccc(-c2nn(Cc3ccccc3)c3ccccc23)o1 | male CD-1 mouse, plasma | intraperitoneal, 30 mg/kg | 4030 ng/mL |
| COC1=CC(c2ccc[nH]2)=N/C1=C\c1cc(Cc2ccc(OC(F)(F)F)cc2)c(C)[nH]1.Cl | male CD-1 mouse, plasma | oral, 40 mg/kg, single dose | 161 ng/mL |
| C[C@@H](CN1CCC(n2c(=O)[nH]c3cc(Cl)ccc32)CC1)NC(=O)c1ccc2ccccc2c1 | male CD-1 mouse, brain | intravenous, 1 mg/kg, single dose | 0.236 ng/mL |
| COCC(=O)N1CCc2[nH]c3c(Cl)c(Cl)ccc3c2[C@@H]1C | C57BL/6 mouse, blood | oral, 20 mg/kg | 3470 nM |
| NCc1ccc(-c2nn(Cc3ccncc3)c3ccccc23)o1 | male CD-1 mouse, plasma | oral, 10 mg/kg | 168 ng/mL |
| Cc1ccc(N(c2ccc(NC(=O)CN(C)c3ccccc3N3CCCC3=O)cc2)C(C)C)cc1 | male CD-1 mouse, plasma | oral, 20 mg/kg | 1000 ng/mL |
| Cc1nc2ccc(OCc3ccc(C(F)(F)F)cc3)cc2[nH]1 | male BALB/c mouse, plasma | intravenous, 1 mg/kg | 4540 ng/mL |
| OCc1ccc(-c2nn(Cc3ccccc3)c3ccccc23)o1 | male CD-1 mouse, plasma | intraperitoneal, 30 mg/kg | 5540 ng/mL |
| COC1=CC(c2ccc[nH]2)=N/C1=C\c1[nH]c(Cc2ccc(OC(F)(F)F)cc2)cc1Cc1ccc(OC(F)(F)F)cc1 | male CD-1 mouse, plasma | oral, 40 mg/kg, single dose | 3950 ng/mL |
| Cc1ncsc1-c1ccc([C@H](CC(=O)N2CCN(c3ccc(C#Cc4ccc(C(=O)N5CCC(n6cc(-c7ccc8c(c7)CCN8C(=O)Cc7cccc(OC(F)(F)F)c7)c7c(N)ncnc76)CC5)cc4)cn3)CC2)NC(=O)[C@@H]2C[C@@H](O)CN2C(=O)[C@@H](NC(=O)C2(F)CC2)C(C)(C)C)cc1 | male C57BL/6 mouse, plasma | intravenous, 1 mg/kg | 19600 ng/mL |
